Measured values published in ChEMBL document CHEMBL4312027, “Synthesis, characterization, and biological activity of a triphenylphosphonium-containing imidazolium salt against select bladder cancer cell lines” (Eur J Med Chem, 2020).
The source made the active and inactive calls. The rule behind the calls is not given here.

Tests used:
MDA-MB-231 = experiment: Growth inhibition of human MDA-MB-231 cells assessed as growth percent at 10 uM incubated for 48 hrs by sulforhodamine B assay relative to control; format: functional; settings: MDA-MB-231, 48 h, read-out: Activity
[1] = Toxicity in anesthetized female mouse model assessed as fibrosis at 750 to 1500 uM administered via intravesical instillation after bladder evacuation treated for 1 hr followed by repetition of the treatment after 24 hrs and measured at 24 hrs after final treatment; settings: in vivo, other
Outline: (§1)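 Female mice anesthetized, 1–3% isoflurane. Bladder evacuated, then 100 μL of 750 or 1500 μM in 10% DMSO/PBS (or vehicle) instilled by 24G angiocatheter. Catheter left in place for a 1 h dwell. Repeated after 24 h; mice sacrificed 24 h after final dose. Bladder histology read for urothelial height and layers.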

CAKI-1 = experiment: Growth inhibition of human Caki1 cells assessed as growth percent at 10 uM incubated for 48 hrs by sulforhodamine B assay relative to control; format: functional; settings: CAKI-1, 48 h, read-out: Activity
ACHN = experiment: Growth inhibition of human ACHN cells assessed as growth percent at 10 uM incubated for 48 hrs by sulforhodamine B assay relative to control; format: functional; settings: read-out: Activity
UMUC3 = experiment: Cell cycle arrest in human UM-UC-3 cells assessed as increase in cell accumulation at sub-G1 phase at 250 to 500 uM incubated for 1 hr measured after culturing in normal medium for 24 hrs by propidium iodide/RNase staining based FACScan flow cytometry analysis; format: functional
Outline: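 Seeded at 300,000 cells/well in triplicate per treatment; 24 h later exposed to 250 or 500 μM or vehicle for 1 h. After 24 h in normal media, media plus cells were collected, washed, fixed in cold 70% ethanol (4 °C, 30 min), treated with phosphate citric acid buffer, stained with PI/RNase and gated for sub-G1 by flow cytometry.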

LOX IMVI = experiment: Growth inhibition of human LOXIMVI cells assessed as growth percent at 10 uM incubated for 48 hrs by sulforhodamine B assay relative to control; format: functional; settings: read-out: Activity
SR = experiment: Growth inhibition of human SR cells assessed as growth percent at 10 uM incubated for 48 hrs by sulforhodamine B assay relative to control; format: functional; settings: read-out: Activity
HOP-92 = experiment: Growth inhibition of human HOP92 cells assessed as growth percent at 10 uM incubated for 48 hrs by sulforhodamine B assay relative to control; format: functional; settings: HOP-92, 48 h, read-out: Activity
RT-112 = experiment: Induction of mitochondrial membrane depolarization in human RT112 cells at 200 uM measured after 1 hr by JC-1 staining based confocal microscopy; format: functional, cell-based
Outline: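 RT112 cells, 200000 per glass-bottom dish, plated overnight. Exposed to 200 μM for 45 min, then JC-1 added (final 10 μg/mL) for 15 min. Confocal live imaging, excitation 485 nm, emission 530 and 590 nm, every 15 min for 6 h. Red punctate staining taken as polarized mitochondria, green as depolarized. CCCP as positive control.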

RT-4 = experiment: Growth inhibition of human RT4 cells at 1000 uM measured after 15 to 60 mins by Celltiter-Glo luminescent cell viability assay relative to control; format: functional; settings: read-out: GI
Outline: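 Cells seeded 10000/well, 24 h, then exposed in ATCC-recommended medium to 62.5–2000 μM (two-fold steps) or vehicle for the set time (5–60 min), then normal medium. After 24 h, plates equilibrated 30 min at room temperature, CellTiter-Glo added, 2 min at room temperature, luminescence read. Survival relative to vehicle control; quadruplicate.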

HCT-15 = experiment: Growth inhibition of human HCT15 cells assessed as growth percent at 10 uM incubated for 48 hrs by sulforhodamine B assay relative to control; format: functional; settings: HCT-15, 48 h, read-out: Activity
NCI/ADR-RES = experiment: Growth inhibition of human NCI/ADR-RES cells assessed as growth percent at 10 uM incubated for 48 hrs by sulforhodamine B assay relative to control; format: functional; settings: read-out: Activity
BT-549 = experiment: Growth inhibition of human BT549 cells assessed as growth percent at 10 uM incubated for 48 hrs by sulforhodamine B assay relative to control; format: functional; settings: BT-549, 48 h, read-out: Activity
[2] = Toxicity in anesthetized BBN-induced bladder tumor mouse model assessed as cleaved caspase 3 level in tumor adjacent normal […] at 1500 uM administered via intravesical instillation treated for 1 hr administered as 2 doses at 24 hrs interval and measured at 24 hrs after final treatment by hematoxylin and eosin staining based immunohistochemical analysis; settings: in vivo, other
Outline: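 Bladder tumors induced with 0.05% BBN in drinking water and confirmed by excretory μCT urography. Anesthetized (isoflurane) mice given intravesical 1500 μM or vehicle by catheter. Two 1 h doses 24 h apart. Females received 100 μL in 10% DMSO/PBS; males received doubled concentration in 50 μL of 20% DMSO/PBS. Bladder immunohistology for cleaved caspase-3.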

SF-295 = experiment: Growth inhibition of human SF295 cells assessed as growth percent at 10 uM incubated for 48 hrs by sulforhodamine B assay relative to control; format: functional; settings: SF-295, 48 h, read-out: Activity
SNB-19 = experiment: Growth inhibition of human SNB19 cells assessed as growth percent at 10 uM incubated for 48 hrs by sulforhodamine B assay relative to control; format: functional; settings: SNB-19, 48 h, read-out: Activity
Mus musculus = experiment: Induction of urothelium exfoliation in anesthetized female mouse model assessed as decrease in urothelial cell height at 750 to 1500 uM administered via intravesical instillation after bladder evacuation treated for 1 hr followed by repetition of the treatment after 24 hrs and measured at 24 hrs after final treatment by hematoxylin and eosin staining based analysis; format: organism-based; settings: in vivo, other; outline: as §1
MDA-MB-468 = experiment: Growth inhibition of human MDA-MB-468 cells assessed as growth percent at 10 uM incubated for 48 hrs by sulforhodamine B assay relative to control; format: functional; settings: MDA-MB-468, 48 h, read-out: Activity

**Q.** Which growth at 10 µM (MDA-MB-231) does the source give for [Br-].[Br-].c1ccc([P+](CCCc2n(Cc3ccc4ccccc4c3)c3ccccc3[n+]2Cc2ccc3ccccc3c2)(c2ccccc2)c2ccccc2)cc1 here?
**A.** 51%

**Q.** And the Activity [1]?
**A.** Non-Toxic

**Q.** What about the growth at 10 µM (CAKI-1) of the same molecule?
**A.** 79.9%

**Q.** What about the growth at 10 µM (ACHN) of the same molecule?
**A.** 81.4%

**Q.** What about the Activity (UMUC3) of the same molecule?
**A.** Active

**Q.** And the growth at 10 µM (LOX IMVI)?
**A.** 13.8%

**Q.** What about the growth at 10 µM (SR) of the same molecule?
**A.** 30.8%

**Q.** And the growth at 10 µM (HOP-92)?
**A.** 46.3%

**Q.** What about the Activity (RT-112) of the same molecule?
**A.** inactive

**Q.** And the inhibition of growth at 1000 µM (RT-4)?
**A.** 100%

**Q.** And the growth at 10 µM (HCT-15)?
**A.** 85.5%

**Q.** And the growth at 10 µM (NCI/ADR-RES)?
**A.** 83.7%

**Q.** And the growth at 10 µM (BT-549)?
**A.** 68.1%

**Q.** And the Activity [2]?
**A.** Non-Toxic

**Q.** And the growth at 10 µM (SF-295)?
**A.** 41.1%

**Q.** And the growth at 10 µM (SNB-19)?
**A.** 38.5%

**Q.** And the Activity (Mus musculus)?
**A.** Non-Toxic

**Q.** And the growth at 10 µM (MDA-MB-468)?
**A.** 34.5%
